Measured values from ChEMBL document CHEMBL1151929, “Synthesis and antiviral activity evaluation of acyclic 2'-azanucleosides bearing a phosphonomethoxy function in the side chain” (Bioorg Med Chem, 2009).
Activity calls are given as the source filed them.

Experiments:
Type in all cases: functional, organism-based
Sindbis virus = test: Antiviral activity against Sindbis virus infected in african green monkey Vero cells assessed as reduction of virus-induced cytopathic effect at 10 to 100 ug/ml
Summary of the method: (§1)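 Confluent cell monolayers in 96-well plates inoculated with 100 CCID50 of virus; 1–2 h adsorption, residual virus removed, then incubated with varying compound concentrations. CPE scored visually once complete in untreated infected controls; EC50 = concentration reducing virus-induced cytopathicity by 50%. Highest subtoxic concentrations tested 10–100 μg/mL.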

Human alphaherpesvirus 3 [1] = test: Antiviral activity against Varicella Zoster virus Oka infected in HEL cells assessed as reduction in viral plaque formation at 10 to 100 ug/ml
Coxsackievirus B4 [2] = test: Antiviral activity against Coxsackievirus B4 infected in african green monkey Vero cells assessed as reduction of virus-induced cytopathic effect at 10 to 100 ug/ml; summary of the method: as §1
Punta Toro virus = test: Antiviral activity against Punta Toro virus infected in african green monkey Vero cells assessed as reduction of virus-induced cytopathic effect at 10 to 100 ug/ml; summary of the method: as §1
[3] = test system: Vesicular stomatitis virus; test: Antiviral activity against VSV infected in HEL cells assessed as reduction of virus-induced cytopathic effect at 10 to 100 ug/ml
Human alphaherpesvirus 1 [4] = test: Antiviral activity against HSV1 KOS infected in HEL cells assessed as reduction of virus-induced cytopathic effect at 10 to 100 ug/ml
Human betaherpesvirus 5 [5] = test: Antiviral activity against HCMV AD169 infected in HEL cells assessed as reduction of virus plaque formation at 10 to 100 ug/ml
Summary of the method: (§2)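 HEL fibroblasts in 96-well plates infected with 100 PFU HCMV; 1–2 h adsorption, residual virus removed, incubation with varying compound concentrations. EC50 taken as concentration reducing viral plaque formation by 50%. Highest subtoxic concentrations 10–100 μg/mL.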

[6] = test system: Mammalian orthoreovirus 1; test: Antiviral activity against Reovirus 1 infected in african green monkey Vero cells assessed as reduction of virus-induced cytopathic effect at 10 to 100 ug/ml; summary of the method: as §1
Felid alphaherpesvirus 1 = test: Antiviral activity against Feline herpesvirus infected in cat CRFK cells assessed as effect on cell viability at 10 to 100 ug/ml by MTS assay
Summary of the method: (§3)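 CRFK feline kidney cells, confluent in 96-well plates, infected with 100 CCID50; after 1–2 h adsorption, inoculum removed and cultures kept with varying compound concentrations until CPE complete in untreated virus controls. Cell viability read by colorimetric formazan-based MTS assay; EC50 = concentration reducing virus-induced cytopathicity by 50%. Top subtoxic concentrations 10–100 μg/mL.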

Feline coronavirus = test: Antiviral activity against Feline coronavirus infected in cat CRFK cells assessed as effect on cell viability at 10 to 100 ug/ml by MTS assay; summary of the method: as §3
Human alphaherpesvirus 3 [7] = test: Antiviral activity against thymidine kinase-deficient Varicella Zoster virus 07/1 infected in HEL cells assessed as reduction in viral plaque formation at 10 to 100 ug/ml
Human alphaherpesvirus 2 = test: Antiviral activity against HSV2 G infected in HEL cells assessed as reduction of virus-induced cytopathic effect at 10 to 100 ug/ml; settings: strain G
[8] = test system: Vesicular stomatitis virus; test: Antiviral activity against VSV infected in human HeLa cells assessed as reduction of virus-induced cytopathic effect at 10 to 100 ug/ml
Summary of the method: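 Confluent HeLa cell cultures were inoculated with 100 CCID50 of VSV and allowed to adsorb for 1–2 h. Unbound virus was removed and cultures were incubated with varying compound concentrations. CPE was scored visually when complete in untreated infected controls. EC50 is the concentration reducing CPE by 50%.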

Human alphaherpesvirus 1 [9] = test: Antiviral activity against acyclovir-resistant thymidine kinase-deficient HSV1 KOS infected in HEL cells assessed as reduction of virus-induced cytopathic effect at 10 to 100 ug/ml
[10] = test system: Respiratory syncytial virus; test: Antiviral activity against RSV Long infected in human HeLa cells assessed as reduction of virus-induced cytopathic effect at 10 to 100 ug/ml; summary of the method: as §1
Human respirovirus 3 = test: Antiviral activity against Parainfluenza virus 3 infected in african green monkey Vero cells assessed as reduction of virus-induced cytopathic effect at 10 to 100 ug/ml; summary of the method: as §1
Vaccinia virus = test: Antiviral activity against Vaccinia virus Lederle infected in HEL cells assessed as reduction of virus-induced cytopathic effect at 10 to 100 ug/ml; settings: Orthopoxvirus vaccinia
Coxsackievirus B4 [11] = test: Antiviral activity against Coxsackievirus B4 infected in human HeLa cells assessed as reduction of virus-induced cytopathic effect at 10 to 100 ug/ml; summary of the method: as §1
Human betaherpesvirus 5 [12] = test: Antiviral activity against HCMV Davis infected in HEL cells assessed as reduction of virus plaque formation at 10 to 100 ug/ml; summary of the method: as §2

Measured: Activity

Cc1ccc(S(=O)(=O)N(CCOCP(=O)(O)O)Cn2cc(C)c(=O)[nH]c2=O)cc1
inactive: all assays above

Cc1ccc(S(=O)(=O)N(CCOCP(=O)(O)O)Cn2ccc(=O)[nH]c2=O)cc1
inactive: all assays above

Cc1ccc(S(=O)(=O)N(CCOCP(=O)(O)O)Cn2ccc(N)nc2=O)cc1
inactive: all assays above

Cc1ccc(S(=O)(=O)N(CCOCP(=O)(O)O)Cn2cc(F)c(=O)[nH]c2=O)cc1
inactive: all assays above
